We go through five molecules from ChEMBL document CHEMBL1129428 (J Med Chem, 1996).

For series [1], the system named is Mus musculus. As to the kind of experiment: Anticonvulsant activity after intraperitoneal injection into mice measured in a maximal electroshock scree (MES) screen. Type of series: functional.
Series [2] concerns Mus musculus. Kind of series: Anticonvulsant activity after intraperitoneal injection into mice by using scPTZ screen test after 4 hr. Type of series: functional.
Series [3] concerns Rattus norvegicus. As to the kind of experiment: Compound was tested for anticonvulsant activity after Oral Administration into Rats by using MES screen test after 4h,dose 12.5 mg/kg; number of rats out of four which were protected. Type of series: functional. The method in brief:
(§1)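 Rats received the compound orally. […] Rats were tested in the MES screen at 0.25, 0.5, 1, 2 and 4 h. Each value is the number of rats protected out of 4. The test followed NINDS procedures.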

Series [4] is described as follows: Compound was tested for toxicity after oral administration in rat by using neurotoxicity screen test after 0.25-24 hr. Type of series: organism-based. Particulars: in vivo. In a few lines:
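Rat neurotoxicity after oral dosing, observed at 0.25, 0.5, 1, 2, 4, 6, 8 and 24 h (8 h omitted for one compound).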

Series [5] relates to Mus musculus. As to the kind of experiment: Toxicity after intraperitoneal injection into mice by using toxicity screen test after 0.5 hr. Type of series: organism-based. The conditions noted are these: in vivo, ip. In a few lines: (§2)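 Mice injected intraperitoneally at 30, 100 and 300 mg/kg and examined 0.5 and 4 h afterwards. Each entry is the minimum dose giving activity (MES protection, scPTZ protection, or rotorod failure for neurotoxicity) in half or more of the mice. Activity is called absent if nothing occurs at 300 mg/kg.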

Series [6] relates to Mus musculus. As to the kind of experiment: Anticonvulsant activity after intraperitoneal injection into mice by using MES screen test after 0.5 hr. Type of series: functional.
For series [7], the system named is Mus musculus. Kind of series: Compound was tested for anticonvulsant activity after intraperitoneal injection into mice by using MES screen test after 4 hr. Type of series: functional. The conditions noted are these: ip. The method in brief: as §2
For series [8], the system named is Rattus norvegicus. Kind of series: Compound was tested for anticonvulsant activity after Oral Administration into Rats by using MES screen test after 2h,dose 12.5 mg/kg; number of rats out of four which were protected. Type of series: functional. In a few lines: as §1
For series [9], the system named is Rattus norvegicus. As to the kind of experiment: Compound was tested for anticonvulsant activity after Oral Administration into Rats by using MES screen test after 0.25h,dose 12.5 mg/kg; No activity was demonstarted. Type of series: functional, organism-based. Also noted: dose 12.5 mg/kg. In a few lines: as §1
The subject of series [10] is Mus musculus. As to the kind of experiment: Compound was tested for toxicity after intraperitoneal injection into mice by using toxicity screen test after 4 hr. Type of series: organism-based. Particulars: in vivo, ip. In a few lines:
as §2

Series [11] in a line: Compound was tested for toxicity after intraperitoneal injection into mice by using neurotoxicity screen test after 4 hr. Type of series: organism-based. Particulars: mouse, in vivo, ip. The method in brief:
as §2

The subject of series [12] is Rattus norvegicus. As to the kind of experiment: Compound was tested for anticonvulsant activity after Oral Administration into Rats by using MES screen test after 0.5h,dose 12.5 mg/kg; No activity was demonstarted. Type of series: functional, organism-based. Also noted: dose 12.5 mg/kg. In a few lines:
as §1

Series [13] deals with Rattus norvegicus. As to the kind of experiment: Compound was tested for anticonvulsant activity after Oral Administration into rat by using MES screen test at 4 hr. Type of series: functional. The method in brief: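 Rats dosed orally, typically at 50 mg/kg first, then mostly 12.5 mg/kg (some compounds at 30 mg/kg), and tested by maximal electroshock. Four rats per compound, scored at 0.25, 0.5, 1, 2 and 4 h as the number of rats protected out of 4.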

Series [14] concerns Mus musculus. Kind of series: Compound was tested for anticonvulsant activity after intraperitoneal injection into mice by using scPTZ screen test after 4 hr. Type of series: functional. The conditions noted are these: ip. In a few lines:
as §2

Series [15] concerns Rattus norvegicus. Kind of series: Compound was tested for anticonvulsant activity after Oral Administration into Rats by using MES screen test after 1h,dose 12.5 mg/kg; number of rats out of four which were protected. Type of series: functional. The method in brief:
as §1

For series [16], the system named is Mus musculus. As to the kind of experiment: Compound was tested for anticonvulsant activity after intraperitoneal injection into mice by using MES screen test after 1 hr. Type of series: functional. The conditions noted are these: ip. In a few lines: (§3)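 Quantitative intraperitoneal mouse testing in the MES, scPTZ or rotorod neurotoxicity screens at the peak time given for each compound (0.25–2 h). ED50 or TD50 reported in mg/kg with 95% CI and slope (SE).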

Series [17] has as its system Rattus norvegicus. Kind of series: Anticonvulsant activity after oral administration into rats. Type of series: functional. Also noted: concentration or dose not given beside the values.
The subject of series [18] is Mus musculus. Kind of series: Compound was tested for anticonvulsant activity after intraperitoneal injection into mice by using scPTZ screen test after 0.5 hr. Type of series: functional. Particulars: ip. The method in brief: as §2
In series [19] the test system is Rattus norvegicus. Kind of series: Compound was tested for anticonvulsant activity after Oral Administration into Rats by using MES screen test after 0.25h,dose 12.5 mg/kg; number of rats out of four which were protected. Type of series: functional. The method in brief:
as §1

Series [20] can be described thus: Compound was tested for toxicity after intraperitoneal injection into mice by using neurotoxicity screen test after 1 hr. The conditions noted are these: mouse, in vivo, ip. Type of series: organism-based. In a few lines:
as §3

Series [21] is described as follows: Protection index = TD50/ED50 (MES). Particulars: mouse, in vivo; read-out: PI.
Series [22] relates to Mus musculus. As to the kind of experiment: Anticonvulsant activity after intraperitoneal injection into mice by using scPTZ screen after 0.5 hr. Type of series: functional.
The nature of series [23]: Protection index = TD50/ED50 (scPTZ ). Type of series: ADME. The conditions noted are these: read-out: PI. The method in brief: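 Protection index calculated as TD50/ED50 from mouse intraperitoneal scPTZ ED50 and rotorod TD50 values, each taken at its own peak time.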
Series [24] relates to Rattus norvegicus. Kind of series: Compound was tested for anticonvulsant activity after Oral Administration into Rats by using MES screen test after 1h,dose 50 mg/kg; number of rats out of four which were protected; number of rats out of four which were protected. Type of series: functional. The method in brief:
as §1

The test system of series [25] is Rattus norvegicus. As to the kind of experiment: Compound was tested for anticonvulsant activity after Oral Administration into Rats by using MES screen test after 0.25h,dose 50 mg/kg; No activity was demonstarted. Type of series: functional, organism-based. More on the design: dose 50 mg/kg. The method in brief:
as §1

In series [26] the test system is Rattus norvegicus. As to the kind of experiment: Compound was tested for anticonvulsant activity after Oral Administration into Rats by using MES screen test after 0.5h,dose 50 mg/kg; number of rats out of four which were protected. Type of series: functional. In a few lines: as §1
Series [27] in a line: Compound was tested for […] after intraperitoneal injection into mice by using neurotoxicity screen test after 2 hr. Type of series: organism-based. The conditions noted are these: mouse, in vivo, ip. The method in brief:
as §3

Series [28] concerns Mus musculus. Kind of series: Compound was tested for anticonvulsant activity after intraperitoneal injection into mice by using MES screen test after 0.5 hr. Type of series: functional. Particulars: ip. In a few lines:
as §2

In series [29] the test system is Rattus norvegicus. As to the kind of experiment: Compound was tested for anticonvulsant activity after Oral Administration into Rats by using MES screen test after 2h,dose 50 mg/kg; number of rats out of four which were protected. Type of series: functional. The method in brief:
as §1

Series [30] concerns Mus musculus. Kind of series: Compound was tested for toxicity after intraperitoneal injection into mice using toxicity screen test. The conditions noted are these: in vivo, ip.
For series [31], the system named is Rattus norvegicus. As to the kind of experiment: Compound was tested for anticonvulsant activity after Oral Administration into Rats by using MES screen test after 4h,dose 50 mg/kg; number of rats out of four which were protected. Type of series: functional. In a few lines: as §1
In series [32] the test system is Rattus norvegicus. As to the kind of experiment: Compound was tested for anticonvulsant activity after Oral Administration into Rats by using MES screen test after 0.5h,dose 15 mg/kg; No activity was demonstarted. Type of series: functional, organism-based. Also noted: dose 15 mg/kg. The method in brief: as §1
Series [33] deals with Rattus norvegicus. As to the kind of experiment: Compound was tested for anticonvulsant activity after Oral Administration into Rats by using MES screen test after 1h,dose 15 mg/kg; number of rats out of four which were protected. Type of series: functional. The method in brief: as §1
In series [34] the test system is Rattus norvegicus. As to the kind of experiment: Compound was tested for anticonvulsant activity after Oral Administration into Rats by using MES screen test after 0.25h,dose 15 mg/kg; No activity was demonstarted. Type of series: functional, organism-based. Also noted: dose 15 mg/kg. In a few lines: as §1
Series [35] relates to Rattus norvegicus. As to the kind of experiment: Compound was tested for anticonvulsant activity after Oral Administration into Rats by using MES screen test after 2h,dose 15 mg/kg; number of rats out of four which were protected. Type of series: functional. The method in brief: as §1
Series [36] concerns Rattus norvegicus. As to the kind of experiment: Compound was tested for anticonvulsant activity after Oral Administration into Rats by using MES screen test after 4h,dose 15 mg/kg; number of rats out of four which were protected. Type of series: functional. In a few lines: as §1
Series [37] deals with Rattus norvegicus. Kind of series: Compound was tested for anticonvulsant activity after Oral Administration into Rats by using MES screen test after 2h.,dose 12.5 mg/kg; number of rats out of four which were protected. Type of series: functional. The method in brief:
as §1

Series [38] deals with Rattus norvegicus. As to the kind of experiment: Compound was tested for anticonvulsant activity after Oral Administration into Rats by using MES screen test after 4h,dose 12.5 mg/kg; No activity was demonstarted. Type of series: functional, organism-based. Also noted: dose 12.5 mg/kg. The method in brief:
as §1

Bounds are passed on as bounds.

As for `CC(C)(C)c1ccc(Oc2ccc(/C=N\NC(N)=O)cc2)cc1`, the Dose amounted to 30 mg/kg in the series on Mus musculus [1]; 100 mg/kg in the series on Mus musculus [2]; 100 mg/kg in the series with Mus musculus [5]; 100 mg/kg with Mus musculus [6]; 100 mg/kg with Mus musculus [10]. For the same molecule, the Activity is 4 in the series on Rattus norvegicus [3]; 4 with Rattus norvegicus [8]; “No activity” in the series with Rattus norvegicus [9]; “No activity” in the series with Rattus norvegicus [12]; 4 in the series with Rattus norvegicus [15]. Also, the TD50 in series [4] is above 500 mg/kg. Moreover, the median effective dose (ED50) was 8.87 mg/kg in the series with Mus musculus [7], 1.68 mg/kg in the series with Rattus norvegicus [13] and above 150 mg/kg in the series with Mus musculus [14]. Further, in series [11], the TD50 at 4 h amounted to 106 mg/kg.
Regarding `C/C(=N/NC(N)=O)c1ccc(Sc2ccc(Br)cc2)cc1`, the Dose was 30 mg/kg in the series with Mus musculus [1], 100 mg/kg with Mus musculus [6], 300 mg/kg with Mus musculus [22] and 300 mg/kg with Mus musculus [10]. Also, the Activity with Rattus norvegicus [3] was 4; in the series on Rattus norvegicus [17], 3; with Rattus norvegicus [19], 1; in the series on Rattus norvegicus [8] it was 4; with Rattus norvegicus [15], 4. The ED50 with Mus musculus [16] came to 3.82 mg/kg; in the series with Mus musculus [18], 41.9 mg/kg. The molecule further showed a TD50 at 1 h in series [20] of 43.2 mg/kg. For the same molecule, the selectivity ratio in [21] worked out at 11.3; in [23], 1.03.
On to `NC(=O)N/N=C\c1ccc(Oc2cccc(Cl)c2)cc1`, for which the Activity with Rattus norvegicus [24] was 4; in the series with Rattus norvegicus [25] it was “No activity”; in the series with Rattus norvegicus [26], 4; with Rattus norvegicus [29] it was 4; in the series on Rattus norvegicus [31], 4. The Dose in the series with Mus musculus [1] is 100 mg/kg; with Mus musculus [2], 300 mg/kg; in the series on Mus musculus [6], 30 mg/kg; with Mus musculus [22], 30 mg/kg; with Mus musculus [10], 100 mg/kg; with Mus musculus [30] it was 300 mg/kg. In addition, the median effective dose (ED50) in the series on Mus musculus [18] came to 41.2 mg/kg; in the series on Mus musculus [28] it was 27.7 mg/kg. The same molecule registered a TD50 at 2 h in series [27] of 64.5 mg/kg.
`CCC(C)(C)c1ccc(Oc2ccc(/C=N/NC(N)=O)cc2)cc1`: the Activity result with Rattus norvegicus [32] was “No activity”; in the series with Rattus norvegicus [33], 2; in the series with Rattus norvegicus [34], “No activity”; with Rattus norvegicus [35] it was 3; with Rattus norvegicus [36] it was 4. Moreover, the Dose in the series with Mus musculus [6] amounted to 300 mg/kg.
In the case of `NC(=O)N/N=C\c1ccc(OCc2ccccc2)cc1`, the Dose amounted to 300 mg/kg in the series on Mus musculus [1], 100 mg/kg with Mus musculus [2] and 300 mg/kg with Mus musculus [6]. In addition, the Activity in the series on Rattus norvegicus [37] is 1; with Rattus norvegicus [9], “No activity”; with Rattus norvegicus [12], “No activity”; with Rattus norvegicus [38], “No activity”; with Rattus norvegicus [15] it was 1.
